In data set [1] the target is T1, Peroxisome proliferator-activated receptor gamma (Homo sapiens) (UniProt P37231).
T1 sequence (whole entry): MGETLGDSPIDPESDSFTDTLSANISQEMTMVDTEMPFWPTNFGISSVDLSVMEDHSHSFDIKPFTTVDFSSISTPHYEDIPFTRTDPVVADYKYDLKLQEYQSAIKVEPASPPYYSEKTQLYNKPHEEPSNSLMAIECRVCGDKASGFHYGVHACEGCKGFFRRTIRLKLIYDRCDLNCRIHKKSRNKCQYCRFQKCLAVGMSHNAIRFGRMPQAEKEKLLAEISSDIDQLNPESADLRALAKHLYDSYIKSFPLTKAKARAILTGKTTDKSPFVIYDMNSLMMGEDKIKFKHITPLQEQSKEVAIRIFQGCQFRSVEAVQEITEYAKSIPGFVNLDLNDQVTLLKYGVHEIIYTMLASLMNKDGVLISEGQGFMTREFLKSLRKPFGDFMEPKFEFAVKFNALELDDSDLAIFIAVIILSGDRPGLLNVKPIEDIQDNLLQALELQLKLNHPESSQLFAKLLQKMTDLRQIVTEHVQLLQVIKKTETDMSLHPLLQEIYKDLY
As to the kind of experiment: Agonist activity at PPARgamma (unknown origin) in human HepG2 cells assessed as receptor transactivation at 10 uM incubated for 18 hrs by Gal4 luciferase reporter gene assay. It counts as cell-based. In outline: (§1)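 HepG2 cells transfected with a GAL4-UAS luciferase reporter, Renilla vector and GAL4 DNA-binding domain fusions of the GR, LXR or PPARγ ligand-binding domain; 48 h later stimulated 18 h at 10 μM beside the matching reference agonist (dexamethasone, GW3965, rosiglitazone). Three experiments, mean ± SE.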
Background: Reporter assays use an easily measured gene product as a stand-in for the process of interest.

Data set [2] deals with T2, G-protein coupled bile acid receptor 1 (Mus musculus) (UniProt Q80SS6).
T2 sequence (whole entry): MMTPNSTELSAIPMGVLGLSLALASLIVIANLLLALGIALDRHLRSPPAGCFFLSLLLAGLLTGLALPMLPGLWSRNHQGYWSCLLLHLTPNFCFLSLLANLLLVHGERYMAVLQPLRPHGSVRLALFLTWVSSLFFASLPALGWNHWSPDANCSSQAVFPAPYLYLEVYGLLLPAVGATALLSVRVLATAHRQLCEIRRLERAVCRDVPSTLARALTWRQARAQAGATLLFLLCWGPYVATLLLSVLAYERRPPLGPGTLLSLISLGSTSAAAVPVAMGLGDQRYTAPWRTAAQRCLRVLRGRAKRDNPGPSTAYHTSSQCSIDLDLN
As to the kind of experiment: Agonist activity at GP-BAR1 in mouse GLUTag cells assessed as increase in pro-glucagon mRNA expression at 10 uM by RT-PCR method. Format: cell-based. In outline: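 Murine GLUTag enteroendocrine cells (D-MEM, 10% FBS) treated at 10 μM. Pro-glucagon mRNA measured by SYBR real-time PCR in triplicate, normalized to GAPDH and expressed relative to untreated cells set to 1.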

In data set [3] the target is T3, G-protein coupled bile acid receptor 1 (Homo sapiens, UniProt Q8TDU6).
T3 sequence (Q8TDU6 whole entry): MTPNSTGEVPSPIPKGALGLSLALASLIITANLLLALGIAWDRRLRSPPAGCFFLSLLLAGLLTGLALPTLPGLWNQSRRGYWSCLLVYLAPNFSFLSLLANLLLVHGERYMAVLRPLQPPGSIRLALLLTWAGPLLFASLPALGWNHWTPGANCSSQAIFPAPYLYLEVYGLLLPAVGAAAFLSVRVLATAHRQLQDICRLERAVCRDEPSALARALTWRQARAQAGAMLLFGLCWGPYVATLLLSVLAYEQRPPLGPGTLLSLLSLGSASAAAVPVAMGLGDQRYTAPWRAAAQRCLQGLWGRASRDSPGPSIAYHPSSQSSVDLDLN
As to the kind of experiment: Agonist activity at GP-BAR1 (unknown origin) in human HEK293 cells assessed as receptor transactivation at 100 nM to 50 uM […] by CRE-driven luciferase reporter gene assay. It counts as functional, cell-based.

In data set [4] the target is T4, Bile acid receptor (Homo sapiens) (UniProt Q96RI1).
T4 sequence (whole entry): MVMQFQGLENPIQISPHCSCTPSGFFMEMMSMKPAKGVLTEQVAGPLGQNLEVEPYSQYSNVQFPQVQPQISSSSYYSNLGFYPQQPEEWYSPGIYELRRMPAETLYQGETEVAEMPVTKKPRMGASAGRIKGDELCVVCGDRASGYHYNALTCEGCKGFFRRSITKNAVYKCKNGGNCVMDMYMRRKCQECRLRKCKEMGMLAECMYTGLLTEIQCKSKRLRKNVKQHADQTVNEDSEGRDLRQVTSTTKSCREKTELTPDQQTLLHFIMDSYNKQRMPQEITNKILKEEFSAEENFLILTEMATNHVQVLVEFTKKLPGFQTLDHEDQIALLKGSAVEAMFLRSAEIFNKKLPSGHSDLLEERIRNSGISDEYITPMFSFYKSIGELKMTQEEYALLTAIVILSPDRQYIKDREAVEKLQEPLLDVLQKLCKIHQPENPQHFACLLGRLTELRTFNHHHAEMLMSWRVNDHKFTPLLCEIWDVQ
As to the kind of experiment: Agonist activity at FXR in human HepG2 cells assessed as increase in OSTalpha mRNA expression at 10 uM by RT-PCR method. Format: cell-based. The procedure, abridged: (§2)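 HepG2 cells treated at 10 μM. TRIzol RNA was DNase-treated and reverse transcribed with random primers, then SYBR real-time PCR run in triplicate (40 cycles, 95 °C/60 °C). Values normalized to GAPDH and expressed relative to untreated cells set to 1.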

The target in data set [5] is T4, Bile acid receptor (Homo sapiens). The data set is described as follows: Agonist activity at FXR in human HepG2 cells assessed as increase in BSEP mRNA expression at 10 uM by RT-PCR method. It counts as cell-based. The procedure, abridged:
as §2

For data set [6] the target is unchanged. The data set is described as follows: Agonist activity at FXR in human HepG2 cells assessed as increase in SHP mRNA expression at 10 uM by RT-PCR method. Format: cell-based. In outline:
as §2

The target of another data set is T5, Bile acid receptor (Homo sapiens, UniProt Q96RI1).
T5 sequence (Q96RI1 whole entry): T4 sequence (whole entry)
As to the kind of experiment: Agonist activity at FXR (unknown origin) expressed in human HepG2 cells assessed as receptor transactivation at 100 nM to 50 uM […] by FXR response element driven HSP27-TK-luciferase reporter gene assay. Format: cell-based.

For data set [7], the target named is T6, Nuclear receptor subfamily 1 group I member 2 (Homo sapiens, UniProt O75469).
T6 sequence (O75469 whole entry): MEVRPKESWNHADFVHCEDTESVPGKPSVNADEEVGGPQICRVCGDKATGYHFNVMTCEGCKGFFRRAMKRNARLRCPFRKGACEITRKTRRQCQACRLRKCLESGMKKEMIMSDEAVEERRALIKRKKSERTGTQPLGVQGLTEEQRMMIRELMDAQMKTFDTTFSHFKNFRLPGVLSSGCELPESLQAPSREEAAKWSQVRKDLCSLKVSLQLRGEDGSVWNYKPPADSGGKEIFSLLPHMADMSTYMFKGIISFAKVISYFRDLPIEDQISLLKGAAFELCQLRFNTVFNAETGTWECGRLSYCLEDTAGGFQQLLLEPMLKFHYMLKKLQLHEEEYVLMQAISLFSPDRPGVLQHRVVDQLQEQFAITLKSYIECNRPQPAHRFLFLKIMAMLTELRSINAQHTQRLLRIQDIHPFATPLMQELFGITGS
As to the kind of experiment: Agonist activity at PXR (unknown origin) in human HepG2 cells co-transfcted with RXR assessed as receptor transactivation at 10 uM incubated for 18 hrs by CYP3A4 promoter-TKLuc luciferase reporter gene assay. Conditions: hepg2, 18 h.

The target of data set [8] is T7, Glucocorticoid receptor (Homo sapiens) (UniProt P04150).
T7 sequence (whole entry): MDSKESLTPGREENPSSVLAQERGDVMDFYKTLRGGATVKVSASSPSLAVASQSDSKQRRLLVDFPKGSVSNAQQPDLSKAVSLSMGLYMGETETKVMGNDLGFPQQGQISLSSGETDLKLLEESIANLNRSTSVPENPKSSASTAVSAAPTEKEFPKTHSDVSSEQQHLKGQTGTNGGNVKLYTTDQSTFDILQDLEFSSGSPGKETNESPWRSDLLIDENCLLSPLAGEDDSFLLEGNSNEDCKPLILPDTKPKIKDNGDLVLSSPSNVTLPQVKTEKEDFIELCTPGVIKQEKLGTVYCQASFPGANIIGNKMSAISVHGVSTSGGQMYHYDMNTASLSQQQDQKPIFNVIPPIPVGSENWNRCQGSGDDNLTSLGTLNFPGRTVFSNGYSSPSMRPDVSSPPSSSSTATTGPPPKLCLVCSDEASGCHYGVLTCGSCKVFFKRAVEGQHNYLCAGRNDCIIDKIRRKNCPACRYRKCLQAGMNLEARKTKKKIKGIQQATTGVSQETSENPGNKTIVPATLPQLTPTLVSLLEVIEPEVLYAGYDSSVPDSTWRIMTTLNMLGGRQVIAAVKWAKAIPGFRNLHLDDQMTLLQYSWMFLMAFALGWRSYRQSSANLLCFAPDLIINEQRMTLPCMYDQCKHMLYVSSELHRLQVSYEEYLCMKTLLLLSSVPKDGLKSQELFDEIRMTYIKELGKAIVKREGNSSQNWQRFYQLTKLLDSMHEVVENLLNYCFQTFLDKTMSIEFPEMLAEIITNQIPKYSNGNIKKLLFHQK
As to the kind of experiment: Agonist activity at GCR (unknown origin) in human HepG2 cells assessed as receptor transactivation at 10 uM incubated for 18 hrs by Gal4 luciferase reporter gene assay. Format: cell-based. The procedure, abridged:
as §1

Data set [9] concerns the target Liver X receptor (Homo sapiens) (UniProt Q13133+P55055). As to the kind of experiment: Agonist activity at LXR (unknown origin) in human HepG2 cells assessed as receptor transactivation at 10 uM incubated for 18 hrs by Gal4 luciferase reporter gene assay. Format: cell-based. In outline: as §1
The target in data set [10] is T8, G-protein coupled bile acid receptor 1 (Homo sapiens) (UniProt Q8TDU6).
T8 sequence (whole entry): T3 sequence (Q8TDU6 whole entry)
As to the kind of experiment: Agonist activity at GP-BAR1 in human THP1 cells assessed as increase in cAMP level at 10 uM by enzyme immunoassay. Conditions: THP-1. It counts as functional, cell-based. The procedure, abridged: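 THP-1 monocytes serum-starved overnight, then stimulated 30 min at 10 μM, with forskolin 10 μM as reference. cAMP measured by direct cAMP enzyme immunoassay. Three experiments, mean ± SE.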

SMILES strings stand for the structures. Activity calls are given as the source filed them. The calls are words filed in the database; no cut-off is given here.

Regarding `C[C@H](CCCOS(=O)(=O)[O-])[C@H]1CC[C@H]2[C@@H]3[C@H](O)C[C@@H]4CCCC[C@]4(C)[C@H]3CC[C@]12C.[Na+]`, the outcome in data set [1], in data set [2], in [8] and in data set [9] was inactive. The EC50 result is “Not Active” in data set [3] (hek293) and 9 µM at Bile acid receptor (read-out: EC50). For the same molecule, the result in data set [4], in data set [5] and in [6] was Active. Further, the outcome in data set [7] was Active.
Take `CC[C@H]1[C@@H](O)[C@@H]2[C@H](CC[C@]3(C)[C@@H]([C@H](C)CCO)CC[C@@H]23)[C@@]2(C)CC[C@@H](O)C[C@@H]12`: the outcome in data set [1], in [8] and in data set [9] was inactive. Also, the result in data set [2], in [4], in [5], in data set [6] and in data set [10] was Active. Moreover, the result in [7] was Active.
`CC[C@@H]1[C@H](O)[C@@H]2[C@H](CC[C@]3(C)[C@@H]([C@H](C)CCCO)CC[C@@H]23)[C@@]2(C)CC[C@@H](O)C[C@@H]12`: the result in data set [1], in [8] and in data set [9] was inactive. Moreover, the outcome in data set [2] and in data set [10] was Active. Further, the results for the EC50 (in [3] (read-out: EC50); at Bile acid receptor (hepg2)) were 1.03 µM and “Not Active”, respectively. Further, the result in [7] was Active.

The term EC50 denotes the midpoint of the concentration-response curve.

For the origin of these results see ChEMBL document CHEMBL3351323, “Exploitation of cholane scaffold for the discovery of potent and selective farnesoid X receptor (FXR) and G-protein coupled bile acid receptor 1 (GP-BAR1) ligands” (J Med Chem, 2014).
